MT1-MMP act inh: blockers of MT1-MMP proenzyme processing, primary screen, HT1080 RFP-PRO-GFP cells, GFP/RFP fluorescence; Matrix metalloproteinase-14 (Homo sapiens), P50281; GFP/RFP ratio fluorescence, overnight; percent of plate control window, DMSO zero; GFP/RFP ratio change, % at 20 µM; actives 0.061% (n = 360,000); AID 651647, 2012;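 active = GFP/RFP ratio change of at least 30% with cell ATP level not reduced by more than half and red fluorescence within 50% of control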
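Test system: HT1080 RFP-PRO-GFP cells; Benchmarks: DMSO and RFP-L50D-GFP cell wells; Timing: cells overnight before dosing, compound overnight, 37 °C, 5% CO2; Compound: one 20 µM compound dose with 1% DMSO; Read-out: GFP/RFP fluorescence ratio.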
TAG inh: inhibitors of triacylglycerol accumulation, primary screen, cell-based, uHTS, fluorescence, H9c2 | H9c2 cells, Nile Red lipid (TAG) fluorescence; cells loaded with 200 µM oleic acid | inhibition, % at 12.5 µM | actives 0.66% (n = 230,000);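 active = pattern-corrected inhibition of lipid staining of at least 50% with the nuclear-stain viability signal not falling by more than 50%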;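 note: 0% = DMSO wells and 100% = triacsin C control wells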
sPLA2-III inh: human group III sPLA2 inhibitors, primary screen, biochemical, QFRET, BODIPY PC-A2 liposome substrate | Group 3 secretory phospholipase A2 (Homo sapiens), Q9NZ20 | QFRET BODIPY PC-A2 liposome hydrolysis, fluorescence | inhibition, % at 12.2 µM | actives 0.56% (n = 370,000) | AID 743126, 2013;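 active = inhibition above mean plus 3 SD of compounds lying within the high and low control bounds, cut at about 19% in these data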;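 note: 0% = median of test compound wells and 100% = no enzyme DMSO wells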
Target sequence (Q9NZ20 whole entry, looked up): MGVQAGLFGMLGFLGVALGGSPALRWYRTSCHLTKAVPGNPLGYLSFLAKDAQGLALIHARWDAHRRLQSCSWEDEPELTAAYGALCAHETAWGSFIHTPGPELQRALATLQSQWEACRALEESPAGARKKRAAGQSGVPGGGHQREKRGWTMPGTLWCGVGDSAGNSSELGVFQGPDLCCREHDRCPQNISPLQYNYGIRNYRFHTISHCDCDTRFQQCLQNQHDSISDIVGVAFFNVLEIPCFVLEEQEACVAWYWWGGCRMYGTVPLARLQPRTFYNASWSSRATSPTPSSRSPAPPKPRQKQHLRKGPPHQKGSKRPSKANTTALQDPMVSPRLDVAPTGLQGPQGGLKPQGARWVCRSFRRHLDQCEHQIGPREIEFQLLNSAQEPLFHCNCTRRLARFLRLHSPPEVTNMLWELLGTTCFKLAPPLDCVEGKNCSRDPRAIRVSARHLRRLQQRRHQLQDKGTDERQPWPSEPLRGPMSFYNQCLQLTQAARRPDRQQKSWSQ
Efflux pump mplx: inhibitors of Candida efflux pumps in yeast, primary screen, S. cerevisiae, Nile Red, multiplex. S. cerevisiae Candida pump triplex. inhibition, % at 10 µM. actives 0.44% (n = 330,000). AID 485275, 2010;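 active = plate passing quality check with inhibition over a set limit, or well fluorescence over plate mean plus 4 SD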;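 note: Nile Red retained in pooled yeast measured as flow cytometry median fluorescence; 0% = buffer negative control and 100% = Enniatin B positive control; higher means more Nile Red kept so more efflux inhibition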
Yeast cmpd fluor: compound fluorescence in yeast efflux pump counter-screen | fluorescence ratio to DMSO, % at 10 µM | S. cerevisiae AD/pABC3, flow cytometry | actives 4% (n = 1,700) | shares compounds with Efflux pump mplx;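 active = fluorescence ratio to DMSO above its plate's cutoff, the plate mean ratio plus 5 SD, cut at about 210% in these data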;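 note: unstained yeast with no Nile Red so the signal is compound autofluorescence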
Mdr1 pump inh: inhibitors of Candida albicans Mdr1 efflux, confirmation, flow cytometry, singleplex, Cherry Pick1 set | shares compounds with Efflux pump mplx | S. cerevisiae AD/CaMDR1, Nile Red efflux | inhibition, % at 10 µM | actives 1% (n = 1,700) | AID 588518, 2011; in the data active = inhibition above about 26%;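 note: 0% = DMSO vehicle and 100% = reference inhibitor; higher means more Nile Red retained so more efflux inhibition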
CaCdr2 efflux inh: inhibitors of Candida albicans Cdr2 efflux pump, confirmation, S. cerevisiae AD/CaCDR2, flow cytometry, cherry pick 1, singleplex. shares compounds with Efflux pump mplx. Nile Red retention. Nile Red retention ratio vs DMSO, % at 10 µM. actives 4% (n = 1,700). AID 588520, 2011; in the data active = Nile Red retention ratio vs DMSO above about 190%;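 note: higher ratio means more blocking of Cdr2 efflux of the dye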
CaCdr1 efflux inh: inhibitors of Candida albicans Cdr1 efflux pump, confirmation, S. cerevisiae AD/CaCDR1, flow cytometry, cherry pick 1, singleplex; AID 588522, 2011; Nile Red efflux; shares compounds with Efflux pump mplx; actives 1% (n = 1,700); inhibition, % at 10 µM;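 active = inhibition above the screen-wide mean plus twice its standard deviation, cut at about 32% in these data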
Numbers without * were called inactive; . = no result shown. An excerpt weighted towards active compounds, which were near 1.3% of everything screened.

SMILES	MT1-MMP act inh	TAG inh	sPLA2-III inh	Efflux pump mplx	Yeast cmpd fluor	Mdr1 pump inh	CaCdr2 efflux inh	CaCdr1 efflux inh
COc1cc2c(cc1OC)C1(Nc3c-2c(C)nn3-c2ccccc2)C(=O)Nc2ccccc21 (configuration not stated)	-13.2	.	-0.2	0.0	.	.	.	.
COC(=O)C1=C(C)OC(N)=C(C#N)C1c1c(C)nn(-c2ccccc2)c1Cl (configuration not stated)	-1.9	-7.1	-3.6	0.0	.	.	.	.
Cc1nc2cc(Cl)c(Cl)cc2n1-c1ccccn1	0.6	-24.9	6.8	-0.1	.	.	.	.
CCCCNC(=O)C(Cc1ccccc1)NS(=O)(=O)c1ccc2c(c1)c(=O)n(C)c(=O)n2C (configuration not stated)	1.6	-10.9	3.1	1.8*	100.2	-0.1	86.7	0.0
CCN1C(C)=C(C)S/C1=C1\SC(=S)N(NC(C)=O)C1=O	-0.9	0.7	2.5	-0.2	.	.	.	.
CCC(NC(=O)c1cc(COc2ccc(OC)cc2Cl)on1)c1ccncc1 (configuration not stated)	-13.5	2.9	-11.5	-0.1	82.2	0.0	93.2	-0.4
O=C(c1cccc([N+](=O)[O-])c1)N1CCN(c2cccc(Cl)c2)CC1	0.6	5.7	3.8	0.2	.	.	.	.
CN1CCN(c2ncnc3c2ncn3[C@H]2CN(Cc3ccco3)C[C@@H](CO)O2)CC1	0.7	6.2	.	.	.	.	.	.
O=C1C2C3C=CC(C4CC34)C2C(=O)N1Cc1ccccc1 (configuration not stated)	1.0	-0.2	2.0	0.9*	90.7	-0.3	94.1	-0.1
Clc1ccc(C2Nc3cccc4cccc(c34)N2)c(Cl)c1	10.6	33.8	10.8	.	.	.	.	.
O=C(NCC1CCCO1)C(=O)NCC(c1ccco1)N1CCN(c2ccccc2)CC1 (configuration not stated)	-0.9	.	18.1	-0.2	.	.	.	.
CN(C)S(=O)(=O)c1cccc(NC(=S)NC(=O)c2ccco2)c1	1.8	12.5	8.5	.	.	.	.	.
CCOc1ccc(N(CC(=O)NCc2ccc(OC)cc2)S(C)(=O)=O)cc1	1.1	.	-0.9	-0.1	.	.	.	.
COc1ccccc1CNC(=O)N(CCc1c(C)[nH]c2ccccc12)Cc1cccs1	.	.	-39.3	.	.	.	.	.
O=C(OC12CCCN(C1)/C(=C/c1ccc(Cl)cc1)C2)c1ccc(F)cc1 (configuration not stated)	.	.	-4.3	.	.	.	.	.
CCCCN1C(=O)C(=O)N(c2ccccc2)C1=S	4.1	.	-0.2	6.5*	107.2	-0.1	91.9	0.1
CC(C)(CNC(=O)c1ccc(Br)o1)CNC(=O)c1ccc(Br)o1	1.8	.	-3.8	.	.	.	.	.
COc1ccc(-c2cnc(SCC(=O)Nc3nc(C(C)(C)C)cs3)n2Cc2ccco2)cc1	-42.3	46.9	-13.9	0.4*	115.5	0.0	129.1	0.1
NC1=NC[C@H](Cc2ccccc2)N1CCCCC1CCCCC1	-1.8	-18.7	8.7	1.1*	116.4	0.1	120.8	0.1
Cc1nc2c(-c3ccc(F)cc3)cnn2c(N)c1-c1ccccc1	11.6	.	13.2	0.1	.	.	.	.
Cn1nc(C(=O)Nc2ccc(S(=O)(=O)N3CCOCC3)cc2)c2ccccc2c1=O	5.2	1.0	7.1	0.0	.	.	.	.
CC1=C(C)C(c2ccccc2)NC(=S)N1 (configuration not stated)	0.4	.	13.4	5.5*	103.4	-0.1	104.2	0.1
CN(Cc1c(C(=O)N/N=C/c2ccc(O)cc2)nnn1-c1nonc1N)c1ccccc1	0.2	.	-40.7	-0.1	.	.	.	.
O=C(CCSc1ccccc1)Nc1ccccc1C(=O)N1CCCC1	-2.8	.	-2.0	9.6*	100.0	-0.1	102.2	0.0
CC(C)Cc1nnc(NS(=O)(=O)Cc2ccccc2)s1	-7.7	.	11.2	9.0*	107.9	-0.3	106.0	0.0
SMILES	MT1-MMP act inh	TAG inh	sPLA2-III inh	Efflux pump mplx	Yeast cmpd fluor	Mdr1 pump inh	CaCdr2 efflux inh	CaCdr1 efflux inh
CCOc1ccc(C(=O)NCc2ccco2)cc1	-0.6	.	-3.9	1.2*	104.6	0.0	108.0	-0.1
O=C1/C(=C\c2cc([N+](=O)[O-])ccc2O)SC(=S)N1Cc1ccc(Cl)cc1	8.8	.	-16.0	0.7*	507.2*	0.9	232.0*	0.5
COc1ccc(CC(=O)NNC(=O)c2ccccn2)cc1	1.9	.	0.1	-0.2	.	.	.	.
O=C(Nc1ccc(F)c(Cl)c1)c1cc(C2CCCN(C(=O)c3cccs3)C2)on1 (configuration not stated)	4.3	-0.4	-16.6	.	.	.	.	.
CC(=NN1CCN(c2ccccn2)CC1)c1ccccc1O	.	.	-3.4	.	.	.	.	.
Cc1ccccc1OCC(=O)Nc1nnc(-c2ccco2)s1	9.8	3.0	-0.5	0.0	103.0	0.0	101.8	0.0
c1ccc2nc(N3CCCC3)c(N3CCCCC3)nc2c1	4.4	-17.8	1.1	.	.	.	.	.
COC(=O)[C@@]12CCCN1[C@H](c1ccc(-c3cccc(Cl)c3)cc1)[C@H]1C(=O)N(C)C(=O)[C@H]12	4.0	-12.2	-5.8	.	.	.	.	.
CCCCNC(=O)C1C(c2ccc(C(F)(F)F)cc2)=Nc2ccccc2N1C(=O)c1cccc2ccccc12 (configuration not stated)	-20.7	.	-6.4	.	.	.	.	.
Cc1ccc2c(c1)CCCN2C(=O)C1CCCO1 (configuration not stated)	-3.1	.	.	14.4*	102.5	-0.2	99.6	0.2
Cc1ccnc2nc(C(=O)Nc3nc4ccccc4s3)nn12	-7.8	11.2	-0.4	0.3	.	.	.	.

High-throughput results deposited in PubChem BioAssay by several laboratories.
